# From ChEMBL document CHEMBL4513216, “Probing the Open Global Health Chemical Diversity Library for Multistage-Active Starting Points for Next-Generation Antimalarials” (ACS Infect Dis, 2020)
# Assay: Toxicity liver stage against HepG2, at 10uM
# Type: cell-based
# Set-up: test concentration 10 uM, cell line HepG2-A16-CD81EGFP
# Conditions: human, HepG2-A16-CD81EGFP cells; read-out: INHIBITION
# Method in brief: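 Uninfected HepG2-A16-CD81EGFP cells, 3 × 10^3 per well, 1536-well, plated on prespotted compound at 10 μM final, parasite-free screening media added to match infected plates; puromycin 10 μM positive, DMSO 0.5% negative; run in parallel with 48 h PbLuc assay at 37 °C, 5% CO2; viability by CellTiter-Glo luminescence, normalized to controls.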
row,SMILES,cytotoxicity at 10 µM [%]
1,CN1CCN(c2ccncc2S(=O)(=O)N2CCCCC2)CC1,-6.84
2,Cc1nnc2n1CCN(C(C(N)=O)c1ccc(F)cc1)C2 (stereo unspecified),-13.5
3,CC(C)CNC(=O)Cn1ccc2ccccc21,-43.4
4,CC(C)Cc1nc(NC(=O)c2cccnc2)n[nH]1,-1.18
5,CC(=O)Nc1cccc2c1ccn2CC(=O)Nc1ncc[nH]1,5.83
6,COCCN(Cc1ccoc1)S(=O)(=O)c1cccc(C(F)(F)F)c1,3.17
7,Cc1ccsc1C(=O)N1CC(C(=O)N2CCOCC2)C2(CCOCC2)C1 (stereo unspecified),1.47
8,CNC(=O)c1ccc(C2CN(c3cc(C)nc(N)n3)CCO2)nc1 (stereo unspecified),2.02
9,CO[C@H]1CN(Cc2nc3ccccc3n2C)C[C@@]12CCCO2,4.32
10,Cc1nc(CN2CCC2(CCCc2ccccn2)C(=O)N(C)C)co1 (stereo unspecified),11.4
11,Cc1nc(C)c(C(=O)N2Cc3ccccc3OCC2Cn2ccnc2)o1 (stereo unspecified),7.92
12,Fc1ccccc1Oc1nccnc1C1CCN(C2CCOCC2)CC1,13.9
13,CNc1cc(C2CN(C(=O)c3cnn(C)c3)CCO2)nc(C)n1 (stereo unspecified),-5.42
14,NCc1cccc(-c2cccnc2C(=O)NCCN2CCOCC2)c1,-1.29
15,CN(C)S(=O)(=O)N1CCCC(c2ccncn2)C1 (stereo unspecified),-15.3
16,C=C(C)CN1CCN(Cc2cnc(OC)nc2)CC1,5.16
17,Cc1noc(C2(C)CCCN(C(=O)c3cccnc3)C2)n1 (stereo unspecified),-13.4
18,O=C(c1cccnn1)N1C[C@@H]2CC[C@H](Oc3cccc(F)c3)[C@@H]2C1,-13.6
19,Cc1nc(Nc2cnccn2)cc(C2CCCN2C2CCOCC2)n1 (stereo unspecified),-17.3
20,COc1ccc(CN(C)[C@@H]2CN(C(=O)c3ccccc3)C[C@H]2O)cc1,-2.64
21,CCCn1cc(CN2CCCC2c2nccc(CN(C)C)n2)cn1 (stereo unspecified),19.7
22,CC1(C(=O)N2CCOCC2)CN(Cc2ccccc2F)CCO1 (stereo unspecified),2.03
23,CCn1cnnc1CCNC(=O)c1ccc(Br)cc1F,-29.7

row,SMILES,cytotoxicity at 10 µM [%]
1,CC(C)c1nnc(NC(=O)NCc2cccnc2NCCN(C)C)s1,3.92
2,Cc1nn(C)c(C)c1NC(=O)CN1CCOC(CN(C)C)C1 (stereo unspecified),-8.72
3,CC(C)n1cnnc1CNC(=O)CCCOc1ccccc1Cl,-3.51
4,CN(CC1COc2ccccc2O1)C(=O)C1=NN(C)C(=O)CC1 (stereo unspecified),-52.2
5,N#Cc1ccc(CN2CCN(Cc3ccncc3Cl)CC2=O)cc1,6.43
6,COc1ccc(N(CCC(N)=O)C(=O)CSc2ccc(Cl)cc2)cc1,-4.37
7,O=C(Cn1ccc(=O)[nH]c1=O)Nc1ccccc1F,-0.691
8,COCCCn1nnc(C2(NC(=O)c3ccccc3)CCCC2)n1,9.24
9,CS(=O)(=O)NCCC(=O)N1CCCC1c1noc(C2CC2)n1 (stereo unspecified),-10.4
10,COCCNC(=O)Nc1ccc(C(=O)N2CCSCC2)cc1C,-2.13
11,CCOC(=O)N1CCN(CC(=O)Nc2ccc(F)cc2Cl)CC1,6
12,COc1ccc(S(=O)(=O)NC(=O)c2c(C)noc2C(C)C)cc1C,0.495
13,COc1ccc(CCN2CCOC(Cn3nc(C)nc3C)C2)cc1 (stereo unspecified),2.29
14,O=C(NCc1ncc[nH]1)c1c(F)cccc1I,-6.78
15,COCc1ccccc1C(=O)NS(=O)(=O)c1ccc2c(c1)CCC(=O)N2,-1.74
16,Cc1ccccc1OCCC(=O)N(C)Cc1c(C)noc1C,-8.73
17,CSC(C)C(=O)N1CCN(CC(C)(C)O)CC1 (stereo unspecified),-10.2
18,N#Cc1ccc(NCC(O)c2ccco2)c(C(F)(F)F)c1 (stereo unspecified),-31.7
19,Cc1ccccc1C(C)NC(=O)c1ccc(=O)n(C)c1 (stereo unspecified),4.31
20,CS(=O)(=O)CCS(=O)(=O)Cc1cc(Cl)c2c(c1)OCCCO2,-0.0261
21,Nc1cc2c(nn1)CCN(C(=O)c1csc(-c3cccs3)n1)C2,-1.32
22,Cc1nsc(N2CCN(C(=O)Nc3ccc4[nH]ccc4c3)CC2)n1,4.52
23,Cc1nc(CNC(=O)C(C)(C)c2ccc(F)cc2)no1,6.08

row,SMILES,cytotoxicity at 10 µM [%]
1,O=C(NCCc1ccccc1)N1CCCCC1C1OCCO1 (stereo unspecified),-45.2
2,CCc1nnc2n1CCN(C(=O)c1ccc3c(c1)NC(=O)CO3)C2,1.24
3,O=C(c1ccc[nH]1)N1CCc2ncc(Cn3cccn3)n2CC1,-0.469
4,Cn1ncc2c1C(COCC1CC1)CN(C(=O)c1ccoc1)C2 (stereo unspecified),-2.18
5,CCn1ncc2c1C(COC)N(C(=O)Cc1cccs1)CC2 (stereo unspecified),-109
6,O=C(Cc1ccco1)N1C[C@@H]2COC[C@]2(COCC2CCOCC2)C1,-102
7,O=C(c1cn[nH]c1)N1CCC2(CCCN(Cc3ccc(F)c(F)c3)C2)C1 (stereo unspecified),6.07
8,CC(C)[C@H](Nc1cc(-c2ccncc2)nc2ccnn12)C(N)=O,0.782
9,CCn1cc(CN2CCCC2c2nc(C(C)C)no2)cc1C#N (stereo unspecified),1.44
10,CCO[C@H]1C[C@@H](O)C12CCN(C1CCN(c3ccccc3)CC1)CC2,4.24
11,Cc1cc(F)ccc1C(=O)N1CCN(C)C2(CCC(=O)N(C)CC2)C1 (stereo unspecified),4.78
12,CCn1cc(CN2CCCC2c2nc(-c3ccccc3)no2)cc1C#N (stereo unspecified),0.165
13,Cc1oncc1C(=O)N1CCC(O)(CN2CCOCC2)C(C)(C)C1 (stereo unspecified),-5.26
14,COc1cccc(CC2CN(C3CCC3)CCO2)c1 (stereo unspecified),0.388
15,N#Cc1cccc(N2CCCC(CO)(CCOc3ccccc3)C2)n1 (stereo unspecified),-47.2
16,Cc1cccnc1N1CCC(c2nccn2Cc2cscn2)CC1,-0.65
17,Cc1nc2c(c(NCCc3nc4c(s3)CCCC4)n1)CCNCC2,-7.33
18,CCN(Cc1ccncc1)C1CCCN(Cc2ccc(F)cc2OC)C1 (stereo unspecified),-3.73
19,O=C(CCC1CCN(C2Cc3ccccc3C2)CC1)NCC1CCCO1 (stereo unspecified),7.36
20,CCN(C)C[C@@H]1CN(C(=O)c2cc(C(F)(F)F)n[nH]2)C[C@@H]1CO,-12.1
21,Cn1ncc(N2CCOC(CCNC(=O)CO)C2)cc1=O (stereo unspecified),-8.58
22,CN(Cc1csc(-c2ccccc2)n1)Cc1ncccc1C(=O)O,6.03
23,CCSCCNc1nc2c(s1)c(C)nn2C,-0.145

row,SMILES,cytotoxicity at 10 µM [%]
1,CCCc1nc(N[C@H]2COC[C@@H]2N2CCCC2)c2cnn(C)c2n1,-6.56
2,CCn1nc(C)c(C(C)NC(=O)c2cccc(NCC(=O)O)c2)c1C (stereo unspecified),3.04
3,CNc1ncc(CN(C)C(=O)c2cccc(-n3cccn3)c2)cn1,-2.38
4,CCC(NS(=O)(=O)c1ccc(C(=O)NC2CC2)cc1)c1ccnn1C (stereo unspecified),9.65
5,CCc1cccc(C)c1NC(=O)c1ccccc1N(C)S(C)(=O)=O,17.8
6,COc1cc(C(=O)O)cc(I)c1OCC(=O)NCCc1ccccc1,-11.9
7,COc1cccc([C@@H]2CN(C3CCCC3)C[C@H]2C(=O)O)c1,-5.89
8,CN(C(=O)c1ccccc1NCC(=O)O)C(C1CC1)C1CC1,1.73
9,Cc1ccsc1-c1nccn1CCS(C)(=O)=O,3.03
10,Cc1nc(NC(=O)NC2CC(=O)N(C)C2)nn1C (stereo unspecified),-12.2
11,OC1(CN2CCCC2)COCCN(c2nccs2)C1 (stereo unspecified),-7.64
12,CC(C)=CCN1CCN(C(=O)COc2ccccc2)[C@H]2CS(=O)(=O)C[C@H]21,-1.64
13,Cc1csc(N2CCN(CC(=O)N3CCNC3=O)CC2C)n1 (stereo unspecified),-12.4
14,CCc1nc(C2CCCN2CC(=O)NCCc2ccsc2)no1 (stereo unspecified),-2.81
15,c1ncn(CC2CCCCN2Cc2cn3ccsc3n2)n1 (stereo unspecified),-13.9
16,N#CC1(C(=O)N2CCN(Cc3cscn3)CC2)CCCCC1,-3.27
17,CCc1noc(CN2CCCN(C(C)=O)CC2)n1,-1.25
18,CCn1cc(CN2CCCN(C(=O)c3ccc(C#N)cc3)CC2)cn1,1.8
19,CCCc1nc(CN2CCCN(Cc3nccn3C)CC2)no1,-3.33
20,Cc1nc(C)n(CC2CN(CCCOc3ccc(F)cc3)CCO2)n1 (stereo unspecified),-4.26
21,OC(CNCCn1cccn1)c1ccc(Br)cc1 (stereo unspecified),-19.9
22,COc1ccccc1S(=O)(=O)Nc1ccc2c(C(=O)O)c[nH]c2c1,-11.1
23,CCOCC(O)CN1CCN(C(=O)Cc2ccccc2Cl)CC1 (stereo unspecified),-1.19

row,SMILES,cytotoxicity at 10 µM [%]
1,NC(=O)c1cnn2c1NCC(CNCCc1ccco1)C2 (stereo unspecified),1.46
2,CC(NC(=O)Nc1cc(F)ccc1N1CCCCC1)c1nncn1C (stereo unspecified),-3.36
3,Cn1cc(-c2nc(CNCCn3cccn3)cs2)cn1,-13
4,Cc1nc(C2CCNC2)nc2c1CCC(=O)N2CC(C)C (stereo unspecified),2.04
5,O=C(NC1CC1)[C@@]12CCO[C@@H]1CCN(Cc1ccc3c(c1)OCO3)C2,-2.87
6,CCOC1COC2(CCN(Cc3cccc(C)n3)CC2)C1 (stereo unspecified),11.8
7,O=C(Nc1cccnc1)[C@H]1CO[C@H]2CCN(c3ncc(F)cn3)C[C@H]2C1,-12.8
8,O=C([C@H]1CC[C@@H]2[C@@H](CCN2C2CCOCC2)O1)N1CCOCC1,-0.824
9,Cc1ccc(CN2CC[C@H]3C[C@H](C(=O)N(C)C)O[C@H]3C2)cc1,1.94
10,CC(C)N(C)Cc1cc(=O)n2c(n1)CN(S(=O)(=O)C1CC1)CCC2,0.819
11,COCCN1CCO[C@H]2CN(Cc3cccc(C)n3)C[C@H]21,-116
12,Cn1cc(-c2ncnc3c2CCN(CC2CCOC2)CC3)cn1 (stereo unspecified),-112
13,Cc1ccc(N2CCO[C@H]3CN(Cc4cnn(C)c4)C[C@H]32)nn1,3.86
14,CC(C)N(C)Cc1cncc2c1CCN(C1CCOCC1)C2,5.88
15,Cc1ccc(CN2CCn3c(COc4cccnc4)cnc3C2C)o1 (stereo unspecified),-111
16,CN(C)[C@@H]1CN(Cc2ccoc2)C[C@@H]2CCCO[C@@H]21,1.93
17,COc1ncccc1C(=O)N1CCC2(CC1)CC(OC)CO2 (stereo unspecified),-97
18,COc1ccc(OC)c(C2CCN(C(=O)C3CCC(O)CC3)C2)c1 (stereo unspecified),-1.65
19,CC=C(C)C(=O)NS(=O)(=O)c1ccc(Cl)cn1,7.04
